The list is not random: actives were taken first. Their share in the collection is about 4.9%.
STAT1 act = STAT1 signaling activation; NIH 3T3 STAT1-luciferase reporter, IFN-gamma, luminescence; 100% = IFN-gamma alone, no compound; activation (% of control), % at 5.5 µM; 200,000 compounds, 2.6% hits;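 active = activation above the screen-wide mean activation plus 3 SD, cut at about 130% in these data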;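 also: raw ratio to IFN-gamma control signal so 100% means no change and 0% no light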
STAT1 blocker = reduces IFN-gamma driven STAT1 reporter signal | NIH 3T3 STAT1-luciferase reporter, luminescence | inhibition, % at 5.5 µM | 200,000 compounds, 0.35% hits;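 active = inhibition above a set limit, the mean inhibition across all tested compounds plus 3 SD, cut at about 34% in these data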;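 also: 0% = IFN-gamma with DMSO and 100% = IFN-gamma with 300 µM nifuroxazide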
STAT3 inh = STAT3 signaling inhibition | U3A cells, IL-6 STAT3-luciferase reporter, luminescence; host cell line lacks STAT1 | inhibition, % at 5.5 µM | 190,000 compounds, 0.89% hits | AID 862;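 active = inhibition above the mean inhibition across all screened compounds plus 3 SD, cut at about 44% in these data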;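 also: 0% = DMSO only wells and 100% = 100 µM nifuroxazide control wells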
STAT3 act = STAT3 signaling activation. AID 871. 190,000 compounds, 0.91% hits. U3A cells, IL-6 STAT3-luciferase reporter, luminescence; 100% = signal with IL-6 EC80 alone. activation (% of control), % at 5.6 µM;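 active = activation above the screen-wide mean of compound activation plus 3 SD, cut at about 130% in these data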;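 also: 0% = background luminescence of wells with medium and substrate only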
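Test system: STAT3-luciferase reporter U3A cells; Detection: reporter luminescence signal; Times: 1 h compound pre-exposure, 6 h IL-6 stimulation, 37 °C; Benchmarks: IL-6-only high control; Also added: IL-6 stimulus at 33 ng/mL final.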
NF-kB neuron act = compounds increasing NF-kB expression in human neuronal cells; NF-kB reporter expression; hits give high values; fold change at 12.5 µM; 190,000 compounds, 1.6% hits; AID 1239; in the data active = fold change above about 3.3
APP 5'UTR act = activates APP 5'UTR luciferase reporter. SH-SY5Y APP 5'UTR luciferase reporter, luminescence; zero percent = DMSO vehicle wells. activation, % at 2 µM. 190,000 compounds, 1% hits;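 active = activation above a set limit, based on mean plus 3 SD of controls, cut at about 140% in these data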
The depositor's hits bear a star; . = no result given.

SMILES | STAT1 act | STAT1 blocker | STAT3 inh | STAT3 act | NF-kB neuron act | APP 5'UTR act
CCc1ccc(NC(=O)c2ccccc2SC)cc1 | 129* | -33 | 7 | 101 | 1.2 | 47
COc1cccc(C(=O)Nc2ccc(N(C)C)cc2)c1OC | 142* | -48 | -1 | 101 | 2.1 | 53
CN(CC(=O)N1CCCC1)S(=O)(=O)c1ccc2ccccc2c1 | 93 | 6 | 0 | 101 | 0.95 | 5
Brc1cccc(-c2n[nH]c(-c3ccccc3)n2)c1 | 138* | -42 | -55 | 152* | 3.9* | 132
Cn1c(Cl)c(C(=O)Nc2ccccc2)c2ccccc21 | 99 | 1 | -72 | 158* | 1.2 | 17
N#CC1=C(N)Oc2cc(O)ccc2C1c1cccnc1 (configuration not stated) | 98 | 0 | 10 | 92 | 1.1 | 12
COc1cccc2sc(Nc3nc4ccc(NC(C)=O)cc4s3)nc12 | 132* | -35 | -5 | 104 | 1.1 | -14
Cc1ccc(-c2cc(=O)c3cc(C)ccc3[nH]2)cc1 | 146* | -51 | 35 | 69 | 5.8* | 115
O=C(O)/C=C/C(=O)Nc1ccc(S(=O)(=O)N2CCCC2)cc1 | 105 | -6 | 1 | 102 | 1 | -1
Cc1nn(-c2ccccc2)c(Cl)c1/C=N/NC(=O)c1ccco1 | 141* | -45 | 16 | 95 | 2.2 | 85
Cc1ccc(C(=O)CSc2nsc(C)c2C#N)cc1 | 109 | -10 | -6 | 107 | 6* | 156*
CCCOC(=O)c1ccc(NC(=O)CC(C)(C)C)cc1 | 144* | -50 | -9 | 112 | 5.5* | 122
CC(=O)Nc1ccc(N2C(=O)c3ccc(C(=O)Nc4nnc(SCc5ccc(F)cc5)s4)cc3C2=O)cc1 | 102 | -5 | 12 | 94 | . | -15
O=C(/C=C/Nc1ccccc1C(F)(F)F)c1ccco1 | 100 | 0 | 39 | 70 | 6.7* | 228*
CCOc1ccccc1NC(=O)CSc1nccn1-c1ccccc1 | 103 | -4 | -1 | 107 | 0.82 | 5
O=C(Nc1nc(-c2cccnc2)cs1)c1ccccc1Cl | 114 | -18 | 7 | 96 | 1.3 | -7
FC(F)(F)c1cccc(-c2ccc(-c3csnn3)o2)c1 | 108 | -8 | 23 | 84 | 1.4 | 12
Cn1c(Sc2nc3ccccc3n2C)nc2ccccc21 | 92 | 9 | -15 | 115 | 1.1 | 16
CCOC(=O)c1ccc(NCc2nc3ccccc3n2C)cc1 | 139* | -42 | 8 | 97 | 2.9 | 85
CCCN(C(=O)CCl)C1=CCCCC1 | 82 | 19 | 7 | 98 | . | 15
C/C(=N\NC(=O)c1csc(C)c1C)c1ccco1 | 117 | -19 | 26 | 79 | 3.7* | 78
Cn1c(CSc2nc3ccccc3s2)nc2ccccc21 | 142* | -45 | 1 | 101 | 2.1 | 61
COc1ccc([N+](=O)[O-])cc1NCc1ccccc1 | 143* | -48 | -11 | 110 | 1.6 | 10
COc1ccc(S(=O)(=O)N2CC(O)C[C@H]2C(=O)OCC(=O)N2CCCCCC2)cc1 (some centres not stated) | 139* | -46 | -14 | 112 | 1.1 | 13
Cn1c(C(=O)NCc2ccccn2)cc2c(=O)n3ccccc3nc21 | 133* | -37 | 14 | 91 | 1.9 | 17
SMILES | STAT1 act | STAT1 blocker | STAT3 inh | STAT3 act | NF-kB neuron act | APP 5'UTR act
Cc1ccc2c(n1)sc1c(-c3ccccc3)c(C#N)c(N)nc12 | 100 | 0 | -35 | 135* | 1 | 0
CN(C(=O)/C=C/c1cnc2ccccc2c1)C1CCCCC1 | 105 | -6 | 38 | 70 | 3.9* | 275*
O=[N+]([O-])c1ccc2nc(-c3ccccc3)[nH]c2c1 | 141* | -40 | -2 | 99 | 1.3 | 109
COc1ccccc1OCC(=O)OCC(=O)Nc1sccc1C(N)=O | 101 | -1 | 7 | 96 | 1.2 | -10
COC(=O)/C(C#N)=C/c1ccc(OC(=O)c2ccccn2)cc1 | 113 | -13 | -5 | 103 | 1.4 | 19
Cn1c(CNC(=O)c2ccco2)nnc1SCC(=O)Nc1c(F)cc(F)cc1Br | 101 | -3 | 4 | 101 | 1 | -2
CN(C)/C=N/c1nc2ccc3c(c2s1)CCCC3 | 139* | -43 | 0 | 107 | . | 102
